Measured values published in ChEMBL document CHEMBL4190346, “Structure-based design, synthesis, and biological evaluation of withaferin A-analogues as potent apoptotic inducers” (Eur J Med Chem, 2017).
The source made the active and inactive calls. The calls are words filed in the database; no cut-off is given here.

Key:
[1] = test system: HeLa; test: Induction of apoptosis in human HeLa cells assessed as increase in caspase-3 activity by measuring pNA release level at 8 uM incubated for 4 hrs using c-DEVD-pNA substrate by colorimetric assay; type: functional
How it was run: (§1)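 HeLa cells in DMEM with 10% FBS were exposed for 4 h (fixed 24 or 32 level for 8 h). Staurosporine for 4 h served as the positive control. Cells were lysed at 4 °C for 10 min and centrifuged, and supernatant protein was measured by Bradford. Caspase-3 activity was read colorimetrically as nmol pNA/min/mL, with treated/untreated OD ratios. Values are means ± SD of three independent experiments in triplicate.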

[2] = test system: MCF7; test: Cytotoxicity against human MCF7 cells assessed as reduction in cell viability using compound addition to cell culture cells in lag phase of growth and incubated for 48 hrs by MTT assay; type: functional, cell-based; conditions: Homo sapiens, MCF7, 48 h; read-out: IC50
[3] = test system: A549; test: Cytotoxicity against human A549 cells assessed as reduction in cell viability using compound addition to cell culture cells in log phase of growth and incubated for 48 hrs by MTT assay; type: functional, cell-based; conditions: Homo sapiens, A549, 48 h; read-out: IC50
[4] = test system: Vero; test: Cytotoxicity against African green monkey Vero cells assessed as reduction in cell viability using compound addition to cell culture cells in lag phase of growth and incubated for 48 hrs by MTT assay; type: cell-based, Chlorocebus sabaeus; conditions: Chlorocebus sabaeus, Vero, 48 h; read-out: IC50
[5] = test system: HeLa; test: Cytotoxicity against human HeLa cells assessed as reduction in cell viability using compound addition to cell culture cells in log phase of growth and incubated for 48 hrs by MTT assay; type: functional, cell-based; conditions: Homo sapiens, HeLa, 48 h; read-out: IC50
[6] = test system: HeLa; test: Induction of apoptosis in human HeLa cells assessed as increase in caspase-3 activity by measuring pNA release level at 24 uM incubated for 4 hrs using c-DEVD-pNA substrate by colorimetric assay; type: functional; how it was run: as §1
[7] = test system: HeLa; test: Cytotoxicity against human HeLa cells assessed as reduction in cell viability using compound addition to cell culture cells in lag phase of growth and incubated for 48 hrs by MTT assay; type: functional, cell-based; conditions: Homo sapiens, HeLa, 48 h; read-out: IC50
[8] = test system: MCF7; test: Cytotoxicity against human MCF7 cells assessed as reduction in cell viability using compound addition to cell culture cells in log phase of growth and incubated for 48 hrs by MTT assay; type: functional, cell-based; conditions: Homo sapiens, MCF7, 48 h; read-out: IC50
[9] = test system: Vero; test: Cytotoxicity against African green monkey Vero cells assessed as reduction in cell viability using compound addition to cell culture cells in log phase of growth and incubated for 48 hrs by MTT assay; type: cell-based, Chlorocebus sabaeus; conditions: Chlorocebus sabaeus, Vero, 48 h; read-out: IC50
[10] = test system: HeLa; test: Induction of apoptosis in human HeLa cells assessed as increase in caspase-3 activity by measuring pNA release level at 16 uM incubated for 4 hrs using c-DEVD-pNA substrate by colorimetric assay; type: functional; how it was run: as §1
[11] = test system: A549; test: Cytotoxicity against human A549 cells assessed as reduction in cell viability using compound addition to cell culture cells in lag phase of growth and incubated for 48 hrs by MTT assay; type: functional, cell-based; conditions: Homo sapiens, A549, 48 h; read-out: IC50
[12] = test system: HeLa; test: Induction of apoptosis in human HeLa cells assessed as increase in caspase-3 activity by measuring pNA release level at 32 uM incubated for 4 hrs using c-DEVD-pNA substrate by colorimetric assay; type: functional; how it was run: as §1
[13] = test system: HeLa; test: Induction of apoptosis in human HeLa cells assessed as increase in caspase-3 activity by measuring pNA release level at 12 uM incubated for 4 hrs using c-DEVD-pNA substrate by colorimetric assay; type: functional; how it was run: as §1
[14] = test system: HeLa; test: Induction of apoptosis in human HeLa cells assessed as […] by measuring pNA release level at 32 uM incubated for 8 hrs using c-DEVD-pNA substrate by colorimetric assay; type: functional, cell-based; how it was run: as §1
[15] = test system: MCF7; test: Ratio of IC50 for cytotoxicity against human MCF7 cells incubated for 48 hrs to IC50 for cytotoxicity against human MCF7 cells incubated for 72 hrs; type: functional
[16] = test system: MCF7 (Homo sapiens); test: Ratio of IC50 for cytotoxicity against human MCF7 cells incubated for 48 hrs to IC50 for cytotoxicity against human MCF7 cells incubated for 72 hrs
[17] = test system: MCF7 (Homo sapiens); test: as above; remark: listed apart in the source

## CCC(=O)OCC1=C(C)C[C@H]([C@@H](C)[C@H]2CC[C@H]3[C@@H]4C[C@H]5O[C@]56[C@@H](OC(=O)CC)C=CC(=O)[C@]6(C)[C@H]4CC[C@]23C)OC1=O
[1]
  Activity: 0.58 nmol/min/mL
[2]
  IC50: 2.4 µM
[3]
  IC50: 4.1 µM
[4]
  IC50: 1.5 µM
[5]
  IC50: 1.1 µM
[6]
  Activity: 1.6 nmol/min/mL
[7]
  IC50: 2.1 µM
[8]
  IC50: 1.1 µM
[9]
  IC50: 0.8 µM
[10]
  Activity: 2.3 nmol/min/mL
[11]
  IC50: 2.6 µM
[12]
  Activity: 1.7 nmol/min/mL
[13]
  Activity: 1.1 nmol/min/mL
[14]
  Activity: Active

## CC1=C(CO)C(=O)O[C@@H]([C@@H](C)[C@H]2CC[C@H]3[C@@H]4C[C@H]5O[C@]56[C@@H](O)C=C[C@@H](O)[C@]6(C)[C@H]4CC[C@]23C)C1
[15]
  Ratio IC50: >3
[2]
  IC50: 16.8 µM
[3]
  IC50: 17.3 µM
[4]
  IC50: 7.1 µM
[5]
  IC50: 17.5 µM
[16]
  Ratio IC50: >3
[7]
  IC50: 15.8 µM
[8]
  IC50: 7.5 µM
[17]
  Ratio IC50: >3
[9]
  IC50: 6 µM
[11]
  IC50: > 40 µM

## CC1=C(COC(=O)c2ccoc2)C(=O)O[C@@H]([C@@H](C)[C@H]2CC[C@H]3[C@@H]4C[C@H]5O[C@]56[C@@H](OC(=O)c5ccoc5)C=CC(=O)[C@]6(C)[C@H]4CC[C@]23C)C1
[15]
  Ratio IC50: >3
[2]
  IC50: 1.5 µM
[3]
  IC50: 3.8 µM
[4]
  IC50: 0.9 µM
[5]
  IC50: 3.8 µM
[16]
  Ratio IC50: >3
[7]
  IC50: 2.9 µM
[8]
  IC50: 1.7 µM
[17]
  Ratio IC50: >3
[9]
  IC50: 0.9 µM
[11]
  IC50: 3.6 µM

## CC1=C(COC(=O)CBr)C(=O)O[C@@H]([C@@H](C)[C@H]2CC[C@H]3[C@@H]4C[C@H]5O[C@]56[C@@H](O)C=CC(=O)[C@]6(C)[C@H]4CC[C@]23C)C1
[15]
  Ratio IC50: >3
[2]
  IC50: 1.2 µM
[3]
  IC50: 4.8 µM
[4]
  IC50: 1.1 µM
[5]
  IC50: 4.9 µM
[16]
  Ratio IC50: >3
[7]
  IC50: 2.1 µM
[8]
  IC50: 0.9 µM
[17]
  Ratio IC50: >3
[9]
  IC50: 1.6 µM
[11]
  IC50: 3.9 µM

## CC1=C(C=O)C(=O)O[C@@H]([C@@H](C)[C@H]2CC[C@H]3[C@@H]4C[C@H]5O[C@]56[C@@H](O)C=CC(=O)[C@]6(C)[C@H]4CC[C@]23C)C1
[15]
  Ratio IC50: >3
[2]
  IC50: 3.7 µM
[3]
  IC50: 13.5 µM
[4]
  IC50: 4.4 µM
[5]
  IC50: 10.9 µM
[16]
  Ratio IC50: >3
[7]
  IC50: 6.5 µM
[8]
  IC50: 2.1 µM
[17]
  Ratio IC50: >3
[9]
  IC50: 3.6 µM
[11]
  IC50: 15.7 µM

## CCCCCCCC(=O)OCC1=C(C)C[C@H]([C@@H](C)[C@H]2CC[C@H]3[C@@H]4C[C@H]5O[C@]56[C@@H](OC(=O)CCCCCCC)C=CC(=O)[C@]6(C)[C@H]4CC[C@]23C)OC1=O
[15]
  Ratio IC50: >3
[2]
  IC50: 23.8 µM
[3]
  IC50: > 40 µM
[4]
  IC50: 3.3 µM
[5]
  IC50: > 40 µM
[16]
  Ratio IC50: >3
[7]
  IC50: 33.8 µM
[8]
  IC50: 33.5 µM
[17]
  Ratio IC50: >3
[9]
  IC50: 18.3 µM
[11]
  IC50: > 40 µM

## CC1=C(CO)C(=O)O[C@@H]([C@@H](C)[C@H]2CC[C@H]3[C@@H]4C[C@@H](O)[C@]5(C=O)C=CC(=O)[C@]5(C)[C@H]4CC[C@]23C)C1
[15]
  Ratio IC50: >3
[3]
  IC50: > 40 µM
[5]
  IC50: > 40 µM
[16]
  Ratio IC50: >3
[8]
  IC50: > 40 µM
[17]
  Ratio IC50: >3
[9]
  IC50: > 40 µM

## CC1=C(COC(=O)c2cccc3ccccc23)C(=O)O[C@@H]([C@@H](C)[C@H]2CC[C@H]3[C@@H]4C[C@H]5O[C@]56[C@@H](O)C=CC(=O)[C@]6(C)[C@H]4CC[C@]23C)C1
[15]
  Ratio IC50: >3
[2]
  IC50: 0.9 µM
[3]
  IC50: 13.7 µM
[4]
  IC50: 0.4 µM
[5]
  IC50: 3.5 µM
[16]
  Ratio IC50: >3
[7]
  IC50: 2 µM
[8]
  IC50: 2.2 µM
[17]
  Ratio IC50: >3
[9]
  IC50: 0.6 µM
[11]
  IC50: 6.4 µM

## CNc1ccccc1C(=O)OCC1=C(C)C[C@H]([C@@H](C)[C@H]2CC[C@H]3[C@@H]4C[C@H]5O[C@]56[C@@H](O)C=CC(=O)[C@]6(C)[C@H]4CC[C@]23C)OC1=O
[15]
  Ratio IC50: >3
[2]
  IC50: 1.6 µM
[3]
  IC50: 4.7 µM
[4]
  IC50: 1.2 µM
[5]
  IC50: 4.2 µM
[16]
  Ratio IC50: >3
[7]
  IC50: 1.6 µM
[8]
  IC50: 1 µM
[17]
  Ratio IC50: >3
[9]
  IC50: 1.6 µM
[11]
  IC50: 3.7 µM

## CCCC(=O)OCC1=C(C)C[C@H]([C@@H](C)[C@H]2CC[C@H]3[C@@H]4C[C@H]5O[C@]56[C@@H](OC(=O)CCC)C=CC(=O)[C@]6(C)[C@H]4CC[C@]23C)OC1=O
[1]
  Activity: 0.15 nmol/min/mL
[2]
  IC50: 1 µM
[3]
  IC50: 1.9 µM
[4]
  IC50: 1.6 µM
[5]
  IC50: 1.6 µM
[6]
  Activity: 0.88 nmol/min/mL
[7]
  IC50: 1.9 µM
[8]
  IC50: 1 µM
[9]
  IC50: 0.7 µM
[10]
  Activity: 0.93 nmol/min/mL
[11]
  IC50: 2.8 µM
[12]
  Activity: 1.7 nmol/min/mL
[13]
  Activity: 0.61 nmol/min/mL
[14]
  Activity: Active

## CCCC(=O)OCC1=C(C)C[C@H]([C@@H](C)[C@H]2CC[C@H]3[C@@H]4C[C@H]5O[C@]56[C@@H](O)C=CC(=O)[C@]6(C)[C@H]4CC[C@]23C)OC1=O
[1]
  Activity: 0.54 nmol/min/mL
[2]
  IC50: 2.4 µM
[3]
  IC50: 2.2 µM
[4]
  IC50: 0.7 µM
[5]
  IC50: 1.2 µM
[6]
  Activity: 1.24 nmol/min/mL
[7]
  IC50: 1.9 µM
[8]
  IC50: 1 µM
[9]
  IC50: 0.5 µM
[10]
  Activity: 1.22 nmol/min/mL
[11]
  IC50: 2.6 µM
[12]
  Activity: 1.33 nmol/min/mL
[13]
  Activity: 0.72 nmol/min/mL
[14]
  Activity: Active

## CCC(=O)OCC1=C(C)C[C@H]([C@@H](C)[C@H]2CC[C@H]3[C@@H]4C[C@H]5O[C@]56[C@@H](O)C=CC(=O)[C@]6(C)[C@H]4CC[C@]23C)OC1=O
[15]
  Ratio IC50: >3
[1]
  Activity: 0.52 nmol/min/mL
[2]
  IC50: 2.3 µM
[3]
  IC50: 2.1 µM
[4]
  IC50: 0.9 µM
[5]
  IC50: 1.1 µM
[16]
  Ratio IC50: >3
[6]
  Activity: 1.9 nmol/min/mL
[7]
  IC50: 1.6 µM
[8]
  IC50: 1.2 µM
[17]
  Ratio IC50: >3
[9]
  IC50: 1 µM
[10]
  Activity: 1.02 nmol/min/mL
[11]
  IC50: 1.6 µM
[12]
  Activity: 1.67 nmol/min/mL
[13]
  Activity: 0.52 nmol/min/mL
[14]
  Activity: Active

## CC1=C(CO)C(=O)O[C@@H]([C@@H](C)[C@H]2CC[C@H]3[C@@H]4C[C@H]5O[C@]56[C@@H](O)[C@@H](N(Cc5ccccc5)Cc5ccccc5)CC(=O)[C@]6(C)[C@H]4CC[C@]23C)C1
[15]
  Ratio IC50: >3
[2]
  IC50: 15.4 µM
[3]
  IC50: > 40 µM
[4]
  IC50: 32.9 µM
[5]
  IC50: > 40 µM
[16]
  Ratio IC50: >3
[7]
  IC50: 22.2 µM
[8]
  IC50: 18.5 µM
[17]
  Ratio IC50: >3
[9]
  IC50: 15.6 µM
[11]
  IC50: 40 µM
